In brackets after ≈: the same amount, converted by molar mass. Activity calls are given as the source filed them. The calls are words filed in the database; no cut-off is given here.

Data set [1] has as its system Toxoplasma gondii. Put plainly: Antiparasitic activity against tachyzoite stage of Toxoplasma gondii PRU infected in HFF assessed as inhibition of parasite growth at 10 uM after 72 hrs by yellow fluorescence reporter gene assay. The class given is functional.
Data set [2] relates to Toxoplasma gondii. Put plainly: Antiparasitic activity against tachyzoite stage of Toxoplasma gondii RH infected in HFF assessed as inhibition of parasite growth after 72 hrs by yellow fluorescence reporter gene assay. The class given is functional. In short, it runs like this: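 HFF infected with 3200 RH-YFP tachyzoites (type 1, stably transfected with yellow fluorescence gene) and treated with compound at the indicated concentrations. Relative YFP fluorescence read after 72 h at excitation/emission 510/540 nm. Controls: pyrimethamine/sulfadiazine (positive), 0.1% DMSO (negative).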
On the technique in general: Reporter assays use an easily measured gene product as a stand-in for the process of interest.

Data set [3] has as its system HFF. Kind of data set: Cytotoxicity against HFF assessed as cell viability at 10 uM after 72 hrs by WST-1 assay. The class given is cell-based. The note with it: human. Put shortly:
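Host HFF incubated with compound at 10 µM for 72 h. Viability read by WST-1 staining. DMSO at several concentrations in the culture medium gave a standard toxicity curve.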
A general note: Tetrazolium assays rely on reduction of a dye to a coloured formazan, in cell work by metabolically active cells.

Data set [4] concerns PC-3. Kind of data set: Cytotoxicity against human PC3 cells at 10 uM after 96 hrs by luciferase reporter gene assay. The class given is cell-based. The note with it: pc-3, 96 h. Put shortly:
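Confluent luciferase-expressing PC3-Luc cells in phenol red-free DMEM (10% FCS, 1% L-glutamine, 1% penicillin-streptomycin) given compound at 10 nM–10 µM. D-luciferin potassium salt added at 150 µg/ml at 48 and 96 h, then bioluminescence imaged for 1 min. Cytotoxicity taken as loss of signal. Controls: 1% Triton X (positive) and vehicle.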

Data set [5] addresses T1, Enoyl-acyl carrier reductase (Toxoplasma gondii, UniProt Q6UCJ9).
T1 sequence (Q6UCJ9 whole entry): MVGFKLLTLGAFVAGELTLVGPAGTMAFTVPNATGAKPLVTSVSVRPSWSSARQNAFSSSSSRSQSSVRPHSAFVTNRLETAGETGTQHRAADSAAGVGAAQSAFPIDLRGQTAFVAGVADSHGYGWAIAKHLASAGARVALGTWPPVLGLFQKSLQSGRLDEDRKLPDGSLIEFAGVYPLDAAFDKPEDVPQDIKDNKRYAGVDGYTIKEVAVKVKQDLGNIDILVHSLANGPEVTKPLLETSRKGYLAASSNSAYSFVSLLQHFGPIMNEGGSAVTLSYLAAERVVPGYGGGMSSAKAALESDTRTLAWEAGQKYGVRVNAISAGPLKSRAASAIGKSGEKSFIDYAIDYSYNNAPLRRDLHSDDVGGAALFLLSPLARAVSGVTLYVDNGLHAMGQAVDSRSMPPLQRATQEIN
Put plainly: Inhibition of Toxoplasma gondii enoyl-ACP reductase-NADH complex.

On to `Cc1ccc(Cn2cnc3cc(C)c(C)cc32)cc1`, for which the inhibition result in data set [1] was “Active”. In data set [2], the MIC50 (commonly the lowest concentration that inhibits either 50% of growth or 50% of the strains tested, depending on the study) is greater than 10 µM. The Activity entry in data set [3] and in data set [4] was “Non-toxic” throughout. Also, in data set [5], the half-maximal inhibitory concentration (IC50) (as a rule, the concentration needed to halve the response being measured) was greater than 1 µM.

With `Cc1cc2ncn(Cc3ccc(Cl)cc3)c2cc1C`, in data set [2], the MIC50 amounted to 4 µM (≈ 1.08 µg/mL). Moreover, the Activity result in data set [3] and in data set [4] was “Non-toxic” each time. Moreover, the IC50 in data set [5] is greater than 1 µM.

In the case of `Cc1cc2ncn(Cc3ccc(Cl)c(Cl)c3)c2cc1C`, in data set [1], the inhibition entry is “Active”. Besides, in data set [2], the MIC50 came out at 2.5 µM (≈ 0.763 µg/mL). The Activity entry in data set [3] and in data set [4] was “Non-toxic” each time. Moreover, the IC50 in data set [5] was greater than 1 µM.

The values above are taken from ChEMBL document CHEMBL3112563, “The benzimidazole based drugs show good activity against T. gondii but poor activity against its proposed enoyl reductase enzyme target” (Bioorg Med Chem Lett, 2014).
